The values that follow come from ChEMBL document CHEMBL3784967, “7-Substituted umbelliferone derivatives as androgen receptor antagonists for the potential treatment of prostate and breast cancer” (Bioorg Med Chem Lett, 2016).

For experiment [1], the system named is CWR22R. Description: Antiproliferative activity against human 22Rv1 cells after 96 hrs by Oncotest monolayer assay. Format: functional, cell-based. An outline of the steps:
(§1)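 Cells from exponential-phase cultures seeded at 8000-12,000 cells/well, left 24 h to recover, then given compound at 10 concentrations in half-log steps up to 100 µM, in triplicate. After 96 h total exposure, wells were PBS-washed and stained with 7 µg/ml propidium iodide plus 0.1% Triton X-100 for 1-2 h at room temperature. Fluorescence (ex 530/em 620 nm) was read. Absolute IC50 was obtained by non-linear regression.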

The target in a further experiment is T1, Androgen receptor (Homo sapiens, UniProt P10275).
T1 sequence (P10275 whole entry): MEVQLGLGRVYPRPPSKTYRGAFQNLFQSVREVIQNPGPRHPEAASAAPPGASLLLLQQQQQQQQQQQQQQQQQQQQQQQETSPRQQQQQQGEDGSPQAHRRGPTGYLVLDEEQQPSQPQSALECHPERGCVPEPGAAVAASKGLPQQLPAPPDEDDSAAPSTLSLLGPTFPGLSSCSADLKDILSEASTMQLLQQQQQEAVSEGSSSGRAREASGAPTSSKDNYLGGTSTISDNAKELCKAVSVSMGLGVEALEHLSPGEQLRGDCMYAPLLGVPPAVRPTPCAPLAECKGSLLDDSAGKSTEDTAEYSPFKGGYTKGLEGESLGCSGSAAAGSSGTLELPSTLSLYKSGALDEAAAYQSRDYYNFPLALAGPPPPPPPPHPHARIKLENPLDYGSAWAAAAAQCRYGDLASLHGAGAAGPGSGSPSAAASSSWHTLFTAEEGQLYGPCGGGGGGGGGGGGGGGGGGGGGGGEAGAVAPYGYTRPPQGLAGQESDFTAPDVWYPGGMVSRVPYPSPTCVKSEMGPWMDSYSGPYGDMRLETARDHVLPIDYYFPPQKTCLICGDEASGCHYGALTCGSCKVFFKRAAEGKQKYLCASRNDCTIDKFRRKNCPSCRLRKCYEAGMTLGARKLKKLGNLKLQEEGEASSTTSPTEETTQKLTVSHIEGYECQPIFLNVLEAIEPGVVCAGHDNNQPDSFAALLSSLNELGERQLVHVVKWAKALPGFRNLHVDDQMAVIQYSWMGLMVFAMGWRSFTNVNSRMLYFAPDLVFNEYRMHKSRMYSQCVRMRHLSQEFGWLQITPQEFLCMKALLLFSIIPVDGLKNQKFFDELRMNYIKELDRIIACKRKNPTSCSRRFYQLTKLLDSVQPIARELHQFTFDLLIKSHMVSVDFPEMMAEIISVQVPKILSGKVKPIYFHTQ
Description: Antagonist activity against androgen receptor (unknown origin).

In a further experiment the test system is MCF7. Description: Antiproliferative activity against human MCF7 cells after 96 hrs by Oncotest monolayer assay. It counts as functional, cell-based. Put shortly: as §1
The subject of experiment [2] is CWR22R. Kind of experiment: Potency index, ratio IC50 of bicalutamide to IC50 of compound for antiproliferative activity against human 22Rv1 cells. It counts as functional.
Experiment [3] deals with CWR22R. Kind of experiment: Potency index, ratio IC50 of enzalutamide to IC50 of compound for antiproliferative activity against human 22Rv1 cells. Format: functional.
Setting [4] is: Homo sapiens, 22Rv1, 96 h, read-out: IC50.
[5] abbreviates: Homo sapiens, MCF7, 96 h, read-out: IC50.

For the compound `COc1ccc(C(=O)COc2ccc3c(C)cc(=O)oc3c2)cc1`, the IC50 in the experiment on CWR22R [1] (setting [4]) was greater than 100 µM; at Androgen receptor, “Not Active”; in the experiment with MCF7 (setting [5]), greater than 100 µM.
In the case of `COc1cccc(C(=O)COc2ccc3c(C)cc(=O)oc3c2)c1`, the values for the IC50 with CWR22R [1] (setting [4]) and with MCF7 (setting [5]) were 8.41 µM and 2.21 µM, respectively.
Take `Cc1ccc(C(=O)COc2ccc3c(C)cc(=O)oc3c2)cc1`: the IC50 was greater than 100 µM with CWR22R [1] (setting [4]), “Not Active” at Androgen receptor and greater than 100 µM with MCF7 (setting [5]).
Take `Cc1cc(=O)oc2cc(OCC(=O)c3ccccc3)ccc12`: the IC50 with CWR22R [1] (setting [4]) was greater than 100 µM; at Androgen receptor, “Not Active”; in the experiment on MCF7 (setting [5]), greater than 100 µM.
As to `O=C(COc1ccc2c(C(F)(F)F)cc(=O)oc2c1)c1ccc2ccccc2c1`, the IC50 result with CWR22R [1] (cwr22r), against Androgen receptor and with MCF7 (mcf7) was “Not Active” in each case.
On to `Cc1cc(=O)oc2cc(OCC(=O)c3ccc(F)cc3)ccc12`, for which the values for the IC50 with CWR22R [1] (setting [4]), against Androgen receptor and in the experiment on MCF7 (setting [5]) were greater than 100 µM, “Not Active” and greater than 100 µM, respectively.
For `Cc1cc(=O)oc2cc(OCC(=O)c3ccc4c(c3)OCCCO4)ccc12`, the results for the IC50 in the experiment on CWR22R [1] (setting [4]), against Androgen receptor and in the experiment on MCF7 (setting [5]) were greater than 100 µM, “Not Active” and greater than 100 µM, respectively.
In the case of `Cc1cc(=O)oc2cc(OCC(=O)c3ccc4ccccc4c3)ccc12`, the IC50 with CWR22R [1] (setting [4]) is greater than 100 µM; at Androgen receptor, “Not Active”; in the experiment with MCF7 (setting [5]), greater than 100 µM.
`O=C(COc1ccc2c(C(F)(F)F)cc(=O)oc2c1)c1ccc(OC(F)(F)F)cc1`: the IC50 result in the experiment on CWR22R [1] (cwr22r), against Androgen receptor and in the experiment with MCF7 (mcf7) was “Not Active” each time.
On to `Cc1cc(=O)oc2cc(OCC(=O)c3ccc(OC(F)(F)F)cc3)ccc12`, for which the figures for the 50% inhibitory concentration (IC50) with CWR22R [1] (setting [4]), on Androgen receptor and in the experiment on MCF7 (setting [5]) were greater than 100 µM, “Not Active” and greater than 100 µM, respectively.
`O=C(COc1ccc2c(C(F)(F)F)cc(=O)oc2c1)c1ccc(F)cc1`: the IC50 entry in the experiment with CWR22R [1] (cwr22r), against Androgen receptor and with MCF7 (mcf7) was “Not Active” in each case.
As for `Cc1cc(=O)oc2cc(OCC(=O)C(C)(C)C)ccc12`, the IC50 at Androgen receptor (read-out: IC50) is 3.76 µM.
With `CC(C)(C)c1ccc(C(=O)COc2ccc3c(C(F)(F)F)cc(=O)oc3c2)cc1`, the IC50 entry in the experiment on CWR22R [1] (cwr22r), at Androgen receptor and in the experiment on MCF7 (mcf7) was “Not Active” throughout.
Turning to `O=C(COc1ccc2c(C(F)(F)F)cc(=O)oc2c1)c1ccccc1`, the IC50 result with CWR22R [1] (cwr22r), against Androgen receptor and in the experiment with MCF7 (mcf7) was “Not Active” in each case.
Regarding `Cc1cc(=O)oc2cc(OCC(=O)c3ccc(C#N)cc3)ccc12`, the IC50 in the experiment with CWR22R [1] (setting [4]) is greater than 100 µM; on Androgen receptor, “Not Active”; with MCF7 (setting [5]), greater than 100 µM.
As to `N#Cc1ccc(C(=O)COc2ccc3c(C(F)(F)F)cc(=O)oc3c2)cc1`, the IC50 entry in the experiment on CWR22R [1] (cwr22r), at Androgen receptor and in the experiment with MCF7 (mcf7) was “Not Active” throughout.
In the case of `COc1cccc(C(=O)COc2ccc3c(C(F)(F)F)cc(=O)oc3c2)c1`, the IC50 result in the experiment with CWR22R [1] (cwr22r), on Androgen receptor and in the experiment on MCF7 (mcf7) was “Not Active” each time.
`O=C(COc1ccc2c(C(F)(F)F)cc(=O)oc2c1)c1cc(C(F)(F)F)cc(C(F)(F)F)c1`: the IC50 entry in the experiment on CWR22R [1] (cwr22r), against Androgen receptor and in the experiment with MCF7 (mcf7) was “Not Active” in each case.
Turning to `Cc1cc(=O)oc2cc(OCC(=O)c3ccccc3C(F)(F)F)ccc12`, in the experiment on CWR22R [2], the “Ratio IC50” value was found to be 2. Besides, the IC50 in the experiment on CWR22R [1] (setting [4]) was determined as 20.4 µM; in the experiment with MCF7 (setting [5]), 43.2 µM.
Take `O=C(COc1ccc2c(C(F)(F)F)cc(=O)oc2c1)c1ccc2c(c1)OCCCO2`: the 50% inhibitory concentration (IC50) entry with CWR22R [1] (cwr22r), on Androgen receptor and in the experiment with MCF7 (mcf7) was “Not Active” in each case.
With `Cc1cc(=O)oc2cc(OCC(=O)c3ccc(C(C)(C)C)cc3)ccc12`, the “Ratio IC50” value in the experiment on CWR22R [2] turned out to be 2. The IC50 with CWR22R [1] (setting [4]) was 22.3 µM; in the experiment with MCF7 (setting [5]), 20.7 µM.
As for `O=C(COc1ccc2c(C(F)(F)F)cc(=O)oc2c1)c1cccc(C(F)(F)F)c1`, the IC50 entry with CWR22R [1] (cwr22r), against Androgen receptor and in the experiment with MCF7 (mcf7) was “Not Active” throughout.
For `Cc1cc(=O)oc2cc(OCC(=O)c3cccc(C(F)(F)F)c3)ccc12`, the results for the IC50 with CWR22R [1] (setting [4]), against Androgen receptor and in the experiment on MCF7 (setting [5]) were greater than 100 µM, “Not Active” and 38.4 µM, respectively.
Consider `O=C(COc1ccc2c(C(F)(F)F)cc(=O)oc2c1)c1ccccc1C(F)(F)F`, for which the IC50 result in the experiment with CWR22R [1] (cwr22r), at Androgen receptor and in the experiment on MCF7 (mcf7) was “Not Active” throughout.
For the compound `O=C(COc1ccc2c(C(F)(F)F)cc(=O)oc2c1)c1ccc(C(F)(F)F)cc1`, the IC50 result in the experiment on CWR22R [1] (cwr22r), against Androgen receptor and with MCF7 (mcf7) was “Not Active” throughout.
For `CC(C)(C)C(=O)COc1ccc2c(C(F)(F)F)cc(=O)oc2c1`, the IC50 result with CWR22R [1] (cwr22r), on Androgen receptor and with MCF7 (mcf7) was “Not Active” throughout.
As for `Cc1cc(=O)oc2cc(OCC(=O)c3cc(C(F)(F)F)cc(C(F)(F)F)c3)ccc12`, the entries for the “Ratio IC50” value in the experiment on CWR22R [2] and with CWR22R [3] were 50 and greater than 30, respectively. Also, the values for the IC50 in the experiment on CWR22R [1] (setting [4]) and with MCF7 (setting [5]) were 0.93 µM and 0.47 µM, respectively.
In the case of `Cc1cc(=O)oc2cc(OCC(=O)c3ccc(C(F)(F)F)cc3)ccc12`, the IC50 is greater than 100 µM in the experiment with CWR22R [1] (setting [4]), “Not Active” against Androgen receptor and greater than 100 µM in the experiment with MCF7 (setting [5]).
For the compound `COc1ccc(C(=O)COc2ccc3c(C(F)(F)F)cc(=O)oc3c2)cc1`, the IC50 entry in the experiment on CWR22R [1] (cwr22r), against Androgen receptor and in the experiment on MCF7 (mcf7) was “Not Active” in each case.
For the compound `Cc1ccc(C(=O)COc2ccc3c(C(F)(F)F)cc(=O)oc3c2)cc1`, the half-inhibitory concentration (IC50) entry with CWR22R [1] (cwr22r), against Androgen receptor and in the experiment on MCF7 (mcf7) was “Not Active” each time.
Consider `CCOC(=O)C(CC)Oc1ccc2c(C)cc(=O)oc2c1` (configuration not stated), for which the IC50 on Androgen receptor (read-out: IC50) amounted to 5 µM.
Turning to `Cc1cc(=O)oc2cc(OC(C)C(=O)c3ccccc3)ccc12` (configuration not stated), the IC50 at Androgen receptor (read-out: IC50) was 5.09 µM.
As for `CC(O)(CS(=O)(=O)c1ccc(F)cc1)C(=O)Nc1ccc(C#N)c(C(F)(F)F)c1` (configuration not stated) [BICALUTAMIDE], the IC50 in the experiment with CWR22R [1] (setting [4]) was 46.2 µM.
Same read-out and setting: as for `CNC(=O)c1ccc(N2C(=S)N(c3ccc(C#N)c(C(F)(F)F)c3)C(=O)C2(C)C)cc1F` [ENZALUTAMIDE], the figure is 31.8 µM.
